Activity calls are given as the source filed them. The rule behind the calls is not given here.
Legend:
SARS-CoV-2 [1] = assay: Antiviral activity against SARS coronavirus 2 infected in African green monkey Vero cells assessed as reduction in total viral RNA upto 25 uM measured after 24 hrs post-infection by qRT-PCR analysis; format: functional, organism-based; details: Severe acute respiratory syndrome coronavirus 2, dose microM <=25, time 24.0 hrs
Method in brief: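 Total viral RNA in treated, SARS-CoV-2-infected Vero cells was quantified by qPCR. Values are mean ± SEM of three independent experiments.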

[2] = Drug metabolism in human hepatocytes assessed as amide hydrolysis mediated HC-5 metabolite formation at 10 uM incubated upto 2 hrs by LC/UV/MS analysis; format: ADME, cell-based, Hepatocyte
Method in brief: (§1)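 Hepatocytes were suspended at 6 × 10^5 viable cells/mL in KHB buffer and given compound at 10 μM. Incubation was 0 and 2 h at 37 °C under 5% CO2, stopped with acetonitrile. After centrifugation, supernatant metabolites were analysed by LC/UV/MS.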

[3] = Total clearance in overnight-fasted Wistar rat at 0.1 mg/kg, iv measured upto 7 hrs by quadrupole mass spectrometry coupled UFLC analysis; format: ADME, organism-based; details: in vivo
Method in brief: (§2)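 Conscious, freely moving male Wistar rats received compound in saline at 4 mL/kg, either i.v. via jugular vein at 0.1 mg/kg or by oral gavage at 0.5 mg/kg. Cannula blood was sampled up to 7 h and plasma measured by LC-MS/MS. Analysis was noncompartmental (trapezoidal AUC); Cmax and tmax were taken as observed, and t1/2 from log-linear terminal regression over at least 3 points. Mean ± SD, n = 5.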

[4] = Volume of distribution in overnight-fasted Wistar rat at 0.1 mg/kg, iv measured upto 7 hrs by quadrupole mass spectrometry coupled UFLC analysis; format: ADME, organism-based; details: in vivo; method in brief: as §2
[5] = Drug metabolism in rat hepatocytes assessed as amide hydrolysis mediated HC-6 metabolite formation at 10 uM incubated upto 2 hrs by LC/UV/MS analysis; format: ADME, cell-based, Hepatocyte; method in brief: as §1
[6] = MRT (total) in overnight-fasted Wistar rat at 0.1 mg/kg, iv measured upto 7 hrs by quadrupole mass spectrometry coupled UFLC analysis; format: ADME, organism-based; details: in vivo; method in brief: as §2
[7] = Protein binding in human plasma incubated for 6 hrs by quadrupole mass spectrometry coupled UFLC analysis; format: ADME, cell-free; details: read-out: PPB
SARS-CoV-2 [8] = assay: Antiviral activity against SARS coronavirus 2 infected in African green monkey Vero cells assessed as blockade of viral proliferation at 10 uM incubated for 48 hrs by cytopathic effect assay; format: functional, organism-based; details: Severe acute respiratory syndrome coronavirus 2
[9] = Drug metabolism in rat hepatocytes assessed as amide hydrolysis mediated HC-7 metabolite formation at 10 uM incubated upto 2 hrs by LC/UV/MS analysis; format: ADME, cell-based, Hepatocyte; method in brief: as §1
Cytochrome P450 2C8 = target: T1, Cytochrome P450 2C8 (Homo sapiens, UniProt P10632); assay: Inhibition of CYP2C8 in human liver microsome at 10 uM; format: toxicity; details: microsomes
T1 sequence (P10632 whole entry): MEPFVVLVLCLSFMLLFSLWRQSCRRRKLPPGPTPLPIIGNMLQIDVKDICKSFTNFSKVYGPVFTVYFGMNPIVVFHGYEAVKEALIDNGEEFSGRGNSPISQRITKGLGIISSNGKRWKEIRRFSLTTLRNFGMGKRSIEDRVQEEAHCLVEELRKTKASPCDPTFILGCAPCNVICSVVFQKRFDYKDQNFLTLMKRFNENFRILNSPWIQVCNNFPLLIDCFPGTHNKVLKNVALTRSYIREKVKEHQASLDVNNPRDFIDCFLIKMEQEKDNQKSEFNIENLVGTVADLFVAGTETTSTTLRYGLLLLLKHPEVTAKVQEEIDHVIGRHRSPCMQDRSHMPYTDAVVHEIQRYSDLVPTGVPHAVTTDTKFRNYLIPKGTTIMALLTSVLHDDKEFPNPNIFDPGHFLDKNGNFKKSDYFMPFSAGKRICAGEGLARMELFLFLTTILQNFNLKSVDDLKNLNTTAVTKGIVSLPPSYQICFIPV
Method in brief: (§3)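 Human liver microsomes (0.1 mg protein/mL) were mixed with compound at 10 μM and probe substrates in phosphate buffer pH 7.4: tacrine (CYP1A2), paclitaxel (2C8), tolbutamide (2C9), dextromethorphan (2D6) and midazolam (3A4). Reactions were started with an NADPH-generating system, run 10 min at 37 °C and stopped with acetonitrile. Metabolites were measured by LC/MS/MS and activity expressed as % remaining versus the no-inhibitor control.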

Cytochrome P450 2C9 = Cytochrome P450 2C9 (Homo sapiens, UniProt P11712); assay: Inhibition of CYP2C9 in human liver microsome at 10 uM; format: toxicity; details: microsomes; method in brief: as §3
[10] = Tmax in overnight-fasted Wistar rat at 0.5 mg/kg, po measured upto 7 hrs by quadrupole mass spectrometry coupled UFLC analysis; format: ADME, organism-based; details: in vivo; method in brief: as §2
TK6 = assay: Mutagenicity against human TK6 cells assessed as induction of micronuclei formation by Micro-flow assay; format: toxicity, cell-based
Method in brief: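 Human TK6 lymphoblastoid cells were treated either 3 h with 1% S9 followed by 21 h recovery, or continuously for 24 h without S9, at 37 °C under 5% CO2. Relative population doubling was used for cytotoxicity. Positive controls were cyclophosphamide and mitomycin C.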

[11] = Oral bioavailability in overnight-fasted Wistar rat at 0.5 mg/kg and measured upto 7 hrs by quadrupole mass spectrometry coupled UFLC analysis; format: ADME, organism-based; details: in vivo; method in brief: as §2
[12] = AUC (0 to infinity) in overnight-fasted Wistar rat at 0.1 mg/kg, iv measured upto 7 hrs by quadrupole mass spectrometry coupled UFLC analysis; format: ADME, organism-based; set-up: route intravenous, dose 0.1 mg/kg, time <=7; details: in vivo
Method in brief: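 Male Wistar rats, conscious and unrestrained, were given the compound in saline at 4 mL/kg, either as an i.v. bolus via the left jugular vein or by oral gavage. Heparinized blood was drawn from a cannula at set times up to 7 h and the plasma analysed by LC-MS/MS. AUC0–7 and AUC0–∞ came from noncompartmental trapezoidal analysis; mean ± SD, n = 5.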

[13] = Apparent total clearance in overnight-fasted Wistar rat at 0.5 mg/kg, po measured upto 7 hrs by quadrupole mass spectrometry coupled UFLC analysis; format: ADME, organism-based; details: in vivo, read-out: CLt/F (converted); method in brief: as §2
[14] = Drug metabolism in rat hepatocytes assessed as amide hydrolysis mediated HC-5 metabolite formation at 10 uM incubated upto 2 hrs by LC/UV/MS analysis; format: ADME, cell-based, Hepatocyte; method in brief: as §1
[15] = Drug metabolism in rat hepatocytes assessed as CYP450-catalysed oxidative pathway mediated metabolite formation at 10 uM incubated upto 2 hrs by LC/UV/MS analysis; format: ADME, cell-based, Hepatocyte; method in brief: as §1
[16] = MRT (total) in overnight-fasted Wistar rat at 0.5 mg/kg, po measured upto 7 hrs by quadrupole mass spectrometry coupled UFLC analysis; format: ADME, organism-based; details: in vivo; method in brief: as §2
[17] = Cytotoxicity against African green monkey Vero cells assessed as cell viability incubated for 24 hrs by MTT assay; format: toxicity, cell-based; details: chlorocebus sabaeus
Method in brief: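 Vero cells were seeded at 1.0 × 10^4 cells/well and cultured overnight at 37 °C. Compound was added for 24 h, and viability was measured by MTT assay with absorbance at 570 nm.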

Sequence of Cytochrome P450 2C9 (P11712 whole entry): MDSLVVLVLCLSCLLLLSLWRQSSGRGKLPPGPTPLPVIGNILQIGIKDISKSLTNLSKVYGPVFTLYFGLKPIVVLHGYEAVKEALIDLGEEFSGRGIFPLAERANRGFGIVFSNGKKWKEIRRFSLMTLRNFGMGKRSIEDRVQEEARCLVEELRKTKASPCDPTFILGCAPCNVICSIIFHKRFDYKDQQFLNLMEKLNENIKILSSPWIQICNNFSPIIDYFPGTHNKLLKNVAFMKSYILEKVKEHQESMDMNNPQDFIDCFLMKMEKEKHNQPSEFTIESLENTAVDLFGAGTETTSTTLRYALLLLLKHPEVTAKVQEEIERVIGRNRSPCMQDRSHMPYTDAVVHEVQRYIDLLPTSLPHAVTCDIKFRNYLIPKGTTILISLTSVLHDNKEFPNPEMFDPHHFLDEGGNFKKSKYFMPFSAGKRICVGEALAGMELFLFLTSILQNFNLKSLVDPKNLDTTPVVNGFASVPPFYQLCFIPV

In the case of COc1cccc2[nH]c(C(=O)N[C@@H](CC(C)C)C(=O)N[C@@H](C[C@@H]3CCNC3=O)C(=O)c3nc4ccccc4s3)cc12, the Activity (SARS-CoV-2 [1]) is reported as “Active”, the Drug metabolism [2] is reported as “Metabolite_Detected” and the clearance [3] is reported as 107 mL/min/kg. The Vd [4] was 3.51 L/kg, the Drug metabolism [5] was “Metabolite_Detected” and the MRT [6] was 29.6 min. For the same compound, the fraction unbound at 6 h [7] was 0.01, the Activity (SARS-CoV-2 [8]) was “Active” and the Drug metabolism [9] was “Metabolite_Detected”. For the same compound, the “inhibition (INH)” value (Cytochrome P450 2C8) was “Active”, the “inhibition (INH)” value (Cytochrome P450 2C9) was “Not Active” and the Tmax [10] was 21 min. The Activity (TK6) was “Non-Toxic”, the bioavailability [11] was 3.55% and the AUC(0-inf) [12] was 19.7 ng·h/mL. For the same compound, the CL/F [13] was 2650 mL/min/kg, the Drug metabolism [14] was “Metabolite_Detected” and the Drug metabolism [15] was “Metabolite_Detected”. The MRT [16] was 792 min and the CC50 at 24 h [17] was greater than 100 µM.

Reference: ChEMBL document CHEMBL5042480, “3CL Protease Inhibitors with an Electrophilic Arylketone Moiety as Anti-SARS-CoV-2 Agents” (J Med Chem, 2022)
